# Laboratory results from publication PMC8519014 (Journal of pharmaceutical and biomedical analysis, 2017).
# Structures can show the parent of a compound that is named as a salt.
# Assay: Mice pharmacokinetic study after oral administration of a mixture of 11 TKIs
# Type: in vivo, FVB wild-type mice
# Details: for concentration at 15 min / concentration at 30 min / concentration at 45 min / concentration at 60 min / concentration at 120 min / concentration at 240 min / AUC(0-t) / Cmax / Tmax: 1 mg/kg; for Tmax: oral gavage 1 mg/kg each as a mixture of 11 TKIs, FVB wild-type mice, blood, n = 4
# Procedure, shortened: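 Male FVB mice (25–30 g, 10–12 weeks) fasted overnight with water, then oral gavage of an 11-TKI cassette in oral suspension vehicle (0.06 mg/ml each), 1 mg/kg. Tail-tip blood (~15 μl, heparinized) taken at 15–1440 min (nine points). Quantified by UHPLC BEH C18–ESI triple-quadrupole MS/MS against blank-blood calibrants (acetonitrile/testosterone IS precipitation). Non-compartmental parameters, n = 4.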
# [1] = male, FVB wild-type, mouse, whole blood, po
# [2] = male, FVB wild-type, mouse, whole blood, po, Tmax
SMILES,concentration at 15 min [1] [ng/mL],concentration at 30 min [1] [ng/mL],concentration at 45 min [1] [ng/mL],concentration at 60 min [1] [ng/mL],concentration at 120 min [1] [ng/mL],concentration at 240 min [1] [ng/mL],AUC(0-t) [1] [ng·h/mL],Cmax [1] [ng/mL],Tmax [2] [h],Tmax [h],"Systemic exposure (AUC) relative to sorafenib (pazopanib AUC versus sorafenib AUC, oral 1 mg/kg as mixture of 11 TKIs, mice) [times]","Detection in blood after oral dosing (oral 1 mg/kg as mixture of 11 TKIs, mice)"
"CS(=O)(=O)CCNCc1ccc(-c2ccc3ncnc(Nc4ccc(OCc5cccc(F)c5)c(Cl)c4)c3c2)o1 [Lapatinib, lapatinib]",8.8 ± 12.7,16.3 ± 28.2,21.4 ± 25.6,21.2 ± 25.7,20.1 ± 28.2,18.1 ± 25.4,–,–,–,–,–,–
"CNC(=O)c1ccccc1Sc1ccc2c(/C=C/c3ccccn3)n[nH]c2c1 [Axitinib, axitinib]",51.7 ± 40,42.7 ± 19.3,46.1 ± 39.6,34.2 ± 37.3,11.1 ± 16.4,4.8 ± 26.8,–,–,–,–,–,–
"COc1cc2ncnc(Nc3ccc(F)c(Cl)c3)c2cc1OCCCN1CCOCC1 [Gefitinib, gefitinib]",24.7 ± 22,32.4 ± 28.1,36.7 ± 41.5,33.2 ± 42.7,21.8 ± 25.5,32.7 ± 26.3,–,–,–,–,–,–
"Cc1nc(Nc2ncc(C(=O)Nc3c(C)cccc3Cl)s2)cc(N2CCN(CCO)CC2)n1 [Dasatinib, dasatinib]",9.1 ± 18.2,21.5 ± 19.2,34.3 ± 41.6,24.8 ± 49.7,18.4 ± 23.1,10.1 ± 20.2,–,–,–,–,–,–
"CN(C)C/C=C/C(=O)Nc1cc2c(Nc3ccc(F)c(Cl)c3)ncnc2cc1O[C@H]1CCOC1 [Afatinib, afatinib]",–,–,–,–,–,–,–,–,–,–,–,not detected
Cc1ccc(NC(=O)c2ccc(CN3CCN(C)CC3)cc2)cc1Nc1nccc(-c2cccnc2)n1 [Imatinib],53.1 ± 20.1,55.7 ± 28.6,68.8 ± 63.8,48.1 ± 56.9,19.9 ± 19,11.1 ± 19.2,–,–,–,–,–,–
"C#Cc1cccc(Nc2ncnc3cc(OCCOC)c(OCCOC)cc23)c1 [Erlotinib, erlotinib hydrochloride]",147 ± 62.2,124 ± 45,120 ± 97.6,87.6 ± 87.6,23 ± 37.7,14.4 ± 24.9,–,147 ± 62.2,0.25,–,–,–

# The next lines start with the values.
concentration at 15 min [1] [ng/mL],concentration at 30 min [1] [ng/mL],concentration at 45 min [1] [ng/mL],concentration at 60 min [1] [ng/mL],concentration at 120 min [1] [ng/mL],concentration at 240 min [1] [ng/mL],AUC(0-t) [1] [ng·h/mL],Cmax [1] [ng/mL],Tmax [2] [h],Tmax [h],"Systemic exposure (AUC) relative to sorafenib (pazopanib AUC versus sorafenib AUC, oral 1 mg/kg as mixture of 11 TKIs, mice) [times]","Detection in blood after oral dosing (oral 1 mg/kg as mixture of 11 TKIs, mice)",SMILES
62.1 ± 32.8,59.1 ± 31.4,69 ± 37.2,68.8 ± 26.8,67.3 ± 64.3,34.6 ± 33.1,–,–,–,–,–,–,"Cc1cn(-c2cc(NC(=O)c3ccc(C)c(Nc4nccc(-c5cccnc5)n4)c3)cc(C(F)(F)F)c2)cn1 [Nilotinib, nilotinib]"
–,–,–,–,–,–,4150,717 ± 206,~1.62,1.62 ± 1.11,7.5,–,"Cc1ccc(Nc2nccc(N(C)c3ccc4c(C)n(C)nc4c3)n2)cc1S(N)(=O)=O [Pazopanib, pazopanib hydrochloride]"
–,–,–,–,–,–,558,154 ± 30.4,1,–,–,–,"CNC(=O)c1cc(Oc2ccc(NC(=O)Nc3ccc(Cl)c(C(F)(F)F)c3)cc2)ccn1 [Sorafenib, sorafenib tosylate]"
9.4 ± 12.1,18.4 ± 10.6,22.8 ± 18.9,12.7 ± 20,14.7 ± 15.8,–,–,–,–,–,–,–,"CCN(CC)CCNC(=O)c1c(C)[nH]c(/C=C2\C(=O)Nc3ccc(F)cc32)c1C [Sunitinib, sunitinib malate]"
